Compound activity deposited in PubChem BioAssay by several laboratories.
Only some compounds are listed: those with a hit (about 2% of all), similar ones and a draw of the others.
beta cell repl: inducers of MIN6 beta-cell proliferation, primary screen, ATP luminescence, uHTS; AID 2380, 2010; 330,000 compounds, 0.29% hits; proliferation, % at 10 µM; MIN6 cells proliferation, ATPlite luminescence, 48 h; cells starved in 0.2% serum; 100% = growth in 10% serum;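 active = compounds whose signal lies at least 3.5 SD above the mean of all wells on their plate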;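 also: 0% = DMSO-treated cells in low-serum medium and 100% = 10% serum control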
IMP-1 inh: IMP-1 metallo-beta-lactamase inhibitors, primary screen, biochemical, epi-absorbance readout, Pseudomonas aeruginosa enzyme; purified IMP-1, nitrocefin hydrolysis, epi-absorbance fluorescence; inhibition, % at 5.6 µM; 290,000 compounds, 0.45% hits;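 active = inhibition above the mean plus 3 SD of all compounds in the same screening run, cut at about 4.5% in these data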;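 also: 0% = IMP-1 with DMSO and 100% = DMSO wells lacking enzyme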
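System – purified recombinant IMP-1 beta-lactamase · Input – IMP-1 dispensed at 0.2 nM · Timing – 15 min preincubation plus 25 min reaction at 25 °C · Signal – Epi-absorbance fluorescence, 480 nm excitation, 530 nm emission · Measure – percent IMP-1 inhibition derived from blank-referenced optical density · Controls – Enzyme-plus-DMSO low control, enzyme-free DMSO high control · Replication – singlicate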
HKDC1 inh: HKDC1 hexokinase inhibitors, primary screen, biochemical, fluorescence, uHTS; recombinant HKDC1, G6PDH/diaphorase resazurin coupled fluorescence; AID 493160, 2011; inhibition, % at 20 µM; 340,000 compounds, 0.16% hits; Q2TB90;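 active = inhibition above about 35% when tested at 20 µM, limit read from the data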;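 also: plate controls were DMSO wells with enzyme for no effect and DMSO wells lacking enzyme for full effect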
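Test system: recombinant HKDC1 (HK5) hexokinase enzyme, produced in-house / Doses: 20 µM test compound, 1% DMSO / Timing: 90 min, room temperature / Detection: G6PDH/diaphorase-coupled fluorescence, 1 mM NADP, 100 µM resazurin, 525/613 nm / Control set: DMSO wells with and without enzyme mix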
PvdQ inh: P. aeruginosa PvdQ acylase inhibitors, primary screen, biochemical, fluorescence, plate reader and imaging, single point; inhibition, % at 10 µM; purified PvdQ acylase; 340,000 compounds, 0.063% hits; PvdQ acylase [Pseudomonas aeruginosa LESB58]; in the data active = inhibition above about 30%, passing the limit was not always enough;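 also: 0% = vehicle neutral wells and 100% = reference inhibitor wells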
ATG4B inh: ATG4B protease inhibitors, primary screen, biochemical, fluorescence, uHTS; ATG4B cleavage of LC3-PLA2, NBD-HPC fluorescence, 1 h; inhibition, % at 8.33 µM; Cysteine protease ATG4B (Homo sapiens), Q9Y4P1; 340,000 compounds, 0.51% hits; in the data active = inhibition above about 40%
Target sequence (Q9Y4P1 whole entry, looked up): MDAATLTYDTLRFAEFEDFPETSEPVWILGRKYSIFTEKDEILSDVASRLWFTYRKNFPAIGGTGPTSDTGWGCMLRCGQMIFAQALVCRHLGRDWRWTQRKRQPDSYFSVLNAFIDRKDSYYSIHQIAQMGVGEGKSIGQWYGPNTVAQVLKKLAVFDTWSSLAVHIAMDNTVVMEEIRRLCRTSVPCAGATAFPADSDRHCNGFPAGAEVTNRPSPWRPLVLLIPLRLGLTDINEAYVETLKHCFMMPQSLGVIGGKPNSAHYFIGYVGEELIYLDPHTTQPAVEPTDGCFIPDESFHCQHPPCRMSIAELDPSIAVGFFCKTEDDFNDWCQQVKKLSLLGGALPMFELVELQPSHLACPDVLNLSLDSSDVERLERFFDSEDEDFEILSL
VIM-2 inhibitor: VIM-2 metallo-beta-lactamase inhibitors, primary screen, biochemical, epi-absorbance readout, Pseudomonas aeruginosa enzyme; purified VIM-2, nitrocefin hydrolysis, epi-absorbance fluorescence; 290,000 compounds, 0.89% hits; inhibition, % at 5.6 µM;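 active = inhibition above the mean of all tested compounds plus 3 SD, cutoff set per screening run, cut at about 7.5% in these data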;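 also: red hydrolysis product quenches plate fluorescence so inhibitors raise well fluorescence; 0% = enzyme with DMSO and 100% = DMSO without enzyme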
ATG4B conf: ATG4B protease inhibitors, retest, confirmation, biochemical, fluorescence, single concentration; shares compounds with ATG4B inh; 320 compounds, 92% hits; AID 504757, 2011; inhibition, % at 8.33 µM; ATG4B protease fluorescent substrate cleavage assay; in the data active = inhibition above about 39%
PLA2 counter: PLA2 enzyme inhibition, counter-screen for ATG4B inhibitor project, biochemical, single concentration, uHTS hits; shares compounds with ATG4B inh; inhibition, % at 8.33 µM; 1,600 compounds, 66% hits; AID 588402, 2011; purified PLA2, NBD-C6-HPC fluorescence, 45 min; in the data active = inhibition above about 50%
Target sequence (P04054 whole entry, looked up): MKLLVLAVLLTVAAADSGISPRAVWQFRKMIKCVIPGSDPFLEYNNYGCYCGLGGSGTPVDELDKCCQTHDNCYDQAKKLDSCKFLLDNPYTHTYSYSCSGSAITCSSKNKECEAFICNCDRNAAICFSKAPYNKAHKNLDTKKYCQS
* = called active by the depositor; / = not tested or not shown.

SMILES	beta cell repl	IMP-1 inh	HKDC1 inh	PvdQ inh	ATG4B inh	VIM-2 inhibitor	PLA2 counter	others
COc1cc(N)c(Cl)cc1C(=O)OCC(=O)c1cccs1	-0.3	-3.7	-3.5	0.7	-8.2	0.9	/
C#CCCC(=O)c1ccccc1/C=[N+](\[O-])c1ccccc1	-6.7	/	5.9	0.8	41.7*	/	62.0*
CCSc1nnc(NS(=O)(=O)c2ccc(C)cc2)s1	1.1	-3.6	-12.0	-10.6	-3.6	-4.0	/
O=C(O)c1cc(S(=O)(=O)Nc2ccc3cn[nH]c3c2)ccc1O	0.0	/	12.6	-13.7	-2.0	/	/
Cc1cc(NC(=O)CC2(CC(=O)O)CCCC2)n(C)n1	-2.4	-2.9	-2.5	-8.0	5.6	-0.9	/
CCc1cccc(CC)c1NC(=O)COC(=O)c1ccccc1-c1nc2ccccc2s1	0.0	-0.6	1.2	-19.8	66.0*	-2.2	73.7*
O=C(CCCN1C(=O)c2cccc3cccc(c23)C1=O)NCc1ccco1	1.9	-2.3	4.1	-12.0	-4.2	-0.1	/
Cc1c(Cl)cccc1NC(=O)Nc1cc(C(C)(C)C)on1	-6.0	-2.3	3.1	-0.6	77.6*	-2.2	83.7*
COc1cc(C(=O)NCC2CCCO2)ccc1OCc1ccc(Cl)cc1Cl (stereo not drawn)	-4.2	/	-0.1	-13.8	5.9	/	/
O=C(NCc1ccco1)c1ccc(COCC(F)(F)F)cc1	-1.3	-4.9	-7.2	-1.7	-2.5	-3.8	/
CC1CCCCC1NCC(=O)Nc1ccccc1-c1ccccc1 (stereo not drawn)	-3.4	-1.9	0.8	-8.9	48.2*	-4.3	53.2*
Cc1nn(C)c(C)c1C(C)NC(=O)c1cc(COc2ccc(F)c(F)c2)on1 (stereo not drawn)	-1.6	-1.1	-5.3	-3.9	-4.6	2.7	/
CC(=O)CCC(=O)N1CCC(n2nccc2NC(=O)c2ccccc2C)CC1	-0.4	0.4	-0.2	9.1	-0.2	0.6	/
Cc1c(Cl)cccc1NC(=S)NCc1ccccc1Cl	-6.3	-4.2	-1.7	5.5	78.7*	-2.9	83.4*
O=C(Oc1cncc(Cl)c1)c1ccco1	-0.9	-4.7	-1.4	2.0	-5.7	0.9	/
S=C(NCc1ccc(Cl)cc1Cl)NC1CCCCC1	-6.4	-2.4	8.4	0.1	44.1*	-4.2	55.2*
CCOC(=O)c1c(C)[nH]c(C(=O)COC(=O)COc2ccccc2C=O)c1C	-0.2	-0.2	10.2	-5.3	47.4*	0.4	44.8	ATG4B conf=55.7*
C=CCSc1nnc(-c2cc3c(C(F)(F)F)nn(C)c3s2)n1C	-5.0	-1.2	-0.4	-10.8	-10.1	0.5	/
COc1ccc2c(c1)cc1c(=O)n(CC(=O)NCCCN3CCOCC3)nc(C)n12	-2.5	-0.2	3.2	-6.6	-0.6	0.4	/
CC(C)(C)c1ccc(C(=O)C2CCCN(C(=O)c3ccccn3)C2)cc1 (stereo not drawn)	-3.7	-2.3	4.5	-9.1	43.1*	-1.8	42.5	ATG4B conf=80.6*
Cc1c(Cl)cccc1NC(=S)NCc1cccn1C	0.9	-0.6	-2.9	-9.5	46.7*	-2.6	66.0*
CCN(CCCn1c(SCC#N)nc2ccccc2c1=O)c1ccccc1	-3.4	-0.7	5.8	-9.7	43.5*	-1.6	44.9
CCc1ccc(OCC(=O)c2c(O)c3ccccc3oc2=O)cc1	-4.1	-5.0	15.0	1.1	1.3	-0.1	/
O=C(NCc1ccc(F)cc1)c1ccccc1OCc1ccccc1	-1.7	-0.3	9.8	-2.4	47.2*	-0.3	52.0*
CCOC(=O)Cn1nnnc1CN(Cc1cccs1)Cc1cc2cc(C)cc(C)c2[nH]c1=O	-0.3	1.2	-3.0	-0.4	-26.2	-1.4	/
SMILES	beta cell repl	IMP-1 inh	HKDC1 inh	PvdQ inh	ATG4B inh	VIM-2 inhibitor	PLA2 counter	others
CCOc1cc(C(N)=O)cc(Br)c1OCc1ccccc1	0.4	-2.5	-9.2	-9.7	46.2*	-2.6	60.3*
Cc1cccc(C)c1N1CCN(C(=O)Nc2ccc3c(c2)OCCO3)CC1	-3.0	-1.6	-3.0	10.4	44.1*	-3.5	62.5*
N#Cc1c(-c2ccccc2)nc(SCC(=O)N2c3ccccc3Sc3ccccc32)[nH]c1=O	-5.2	-0.2	10.7	2.7	57.4*	4.7	59.1*
O=[N+]([O-])c1cc2oc3c(c2c(C=NCc2ccccc2)c1O)CCCC3	0.0	0.8	7.0	-7.3	75.8*	-3.6	23.5	ATG4B conf=48.1*
COC(=O)C1C=CC(OC2OC(COC(C)=O)C(OC(C)=O)C(OC(C)=O)C2OC(C)=O)n2c(=O)n(-c3ccccc3)c(=O)n21 (stereo not drawn)	/	/	-6.3	2.6	6.0	/	/
Clc1cccc(CN2CCC3CC2c2cc(N4CCCCC4)ccc23)c1 (stereo not drawn)	/	/	-2.8	-15.4	11.2	/	/
CC1CCN(C(=O)c2[nH]cnc2C(=O)N[C@@H](C)c2ccccc2)CC1	-2.4	/	-6.0	5.9	5.8	/	/
CCC(C)NCCOCCOc1ccc(Cl)c2ccccc12 (stereo not drawn)	-6.6	2.9	0.2	-9.6	3.9	2.5	/
COc1ccc(OC)c(-c2csc(N(Cc3ccco3)C(=O)c3cccs3)n2)c1	-3.5	0.3	-2.4	-6.1	56.7*	-1.9	72.4*
Oc1c(Br)cc(Br)cc1C=NCc1ccccc1	-5.2	-1.7	18.1	-5.4	73.5*	-2.6	71.5*
Fc1ccc(CSc2nc3ccccc3[nH]2)c2ccccc12	-1.8	-3.6	0.9	-18.7	66.5*	-1.1	74.3*
CCOC(=O)C1(CCOC)CCN(C(=O)c2ccc(CSC)o2)CC1	0.2	-2.5	-3.1	-7.4	-10.7	-1.5	/
COc1ccc(C)cc1S(=O)(=O)N(CC(=O)Nc1cccc([N+](=O)[O-])c1)c1ccccc1	-2.2	-2.3	14.6	-13.3	83.7*	-2.0	90.2*
CCCCCCCCCCCCCCCCn1cc[n+](C)c1	-4.1	-2.1	3.4	6.3	48.5*	-1.9	37.8	ATG4B conf=49.9*
